According to ChEMBL document CHEMBL2040790 (Bioorg Med Chem Lett, 2012):
Active and inactive are the calls of the source. The calls are words filed in the database; no cut-off is given here.

Tests used:
Vaccinia virus [1] = assay: Antiviral activity against Vaccinia virus; assay type: functional, organism-based; settings: Orthopoxvirus vaccinia
La Crosse virus [2] = assay: Antiviral activity against La Crosse virus infected in african green monkey Vero cells assessed as inhibition of virus-induced cytopathic effect by fluorometric analysis; assay type: functional, organism-based
Vero = assay: Cytotoxicity against african green monkey Vero cells; assay type: cell-based; settings: chlorocebus sabaeus
Ebolavirus = assay: Antiviral activity against Ebola virus; assay type: functional
[3] = tested on: Respiratory syncytial virus; assay: Antiviral activity against Respiratory syncytial virus; assay type: functional, organism-based
Rift Valley fever virus = assay: Antiviral activity against Rift Valley fever virus at 5 uM; assay type: functional, organism-based
In short: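 Single-concentration primary screen at 5 μM. Molecules active there and bearing viable scaffolds were then taken into concentration-response testing over 0.009–25 μM.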

Sindbis virus = assay: Antiviral activity against Sindbis virus; assay type: functional, organism-based
[4] = tested on: Encephalomyocarditis virus; assay: Antiviral activity against Encephalomyocarditis virus; assay type: functional, organism-based
[5] = tested on: Mammarenavirus choriomeningitidis; assay: Antiviral activity against Lymphocytic choriomeningitis virus; assay type: functional
[6] = tested on: unidentified influenza virus; assay: Antiviral activity against influenza virus; assay type: functional, organism-based
La Crosse virus [7] = assay: Antiviral activity against La Crosse virus infected in african green monkey Vero cells assessed as inhibition of virus-induced cytopathic effect at 5 uM after 4 days by spectrophotometric analysis; assay type: functional, organism-based
In short: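 Primary screen run at one fixed concentration of 5 μM. Compounds active at that level were then carried into dose-response testing (0.009–25 μM) against RVFV and LACV.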

[8] = tested on: Orthohantavirus andesense; assay: Antiviral activity against Andes virus; assay type: functional
[9] = tested on: Human immunodeficiency virus 1; assay: Antiviral activity against Human immunodeficiency virus 1; assay type: functional, organism-based
Tacaribe virus = assay: Antiviral activity against Tacaribe virus; assay type: functional, organism-based; settings: Mammarenavirus tacaribeense
Dengue virus = assay: Antiviral activity against Dengue virus; assay type: functional, organism-based
Vaccinia virus [10] = assay: Antiviral activity against Vaccinia virus during single experiment set up; assay type: functional, organism-based; settings: Orthopoxvirus vaccinia
La Crosse virus [11] = assay: Antiviral activity against La Crosse virus infected in african green monkey Vero cells assessed as inhibition of virus-induced cytopathic effect at 25 uM during single experiment set up by fluorometric analysis; assay type: functional, organism-based
Vaccinia virus [12] = assay: Antiviral activity against Vaccinia virus at 25 uM during single experiment set up; assay type: functional, organism-based; settings: Orthopoxvirus vaccinia
[13] = Solubility of the compound in simulated gastric fluid; assay type: physicochemical
[14] = Solubility of the compound in water; assay type: physicochemical
[15] = Solubility of the compound in Caco2 transport buffer; assay type: physicochemical, Caco-2
Vaccinia virus [16] = assay: Antiviral activity against Vaccinia virus at 25 uM during one experiment of multiple experiment set up; assay type: functional, organism-based; settings: Orthopoxvirus vaccinia
La Crosse virus [17] = assay: Antiviral activity against La Crosse virus infected in african green monkey Vero cells assessed as inhibition of virus-induced cytopathic effect during single experiment set up by fluorometric analysis; assay type: functional, organism-based

Row | SMILES | EC50 (Vaccinia virus [1]) | EC50 (La Crosse virus [2]) | Activity (Vero) | Activity (La Crosse virus [11]) | Activity (Vaccinia virus [12]) | other results
1 | Cc1ccc(O)c(NC(=S)NC(=O)c2ccc(C(C)(C)C)cc2)c1 | > 25 µM | > 25 µM | Toxic | – | – | –
2 | COc1cc(NC(=S)NC(=O)c2ccc(C(C)(C)C)cc2)ccc1NC(=O)c1ccccc1Cl | 0.25 µM | 0.27 µM | – | – | – | Activity (Ebolavirus): Active; Activity [3]: Active; Activity (Rift Valley fever virus): Active; Activity (Sindbis virus): Active; Activity [4]: Active; Activity [5]: Active; Activity [6]: Active; Activity (La Crosse virus [7]): Active; Activity [8]: Active; Activity [9]: Active; Activity (Tacaribe virus): Active; Activity (Dengue virus): Active
3 | CC(C)(C)c1ccc(C(=O)NC(=S)Nc2ccccc2C(=O)O)cc1 | > 25 µM | > 25 µM | – | – | – | EC50 (Vaccinia virus [10]): 2.29 µM
4 | CC(C)(C)c1ccc(C(=O)NC(=S)Nc2cc(Cl)ccc2Cl)cc1 | 2.42 µM | 2.45 µM | – | inactive | inactive | –
5 | CNc1ccc(NC(=S)NC(=O)c2ccc(C(C)(C)C)cc2)c(Cl)c1.Cl | 0.33 µM | 0.24 µM | – | – | – | solubility ([13]; simulated gastric fluid, read-out: solubility): 3.2 µg/mL; solubility [14]: 0.2 µg/mL; solubility [15]: 0.1 µg/mL
6 | CC(C)(C)c1ccc(C(=O)NC(=S)Nc2ccc(N3CCOCC3)cc2)cc1 | > 25 µM | > 25 µM | Toxic | inactive | inactive | –
7 | CC(C)(C)c1ccc(C(=O)NC(=S)Nc2ccccc2Cl)cc1 | 0.35 µM | 0.28 µM | – | – | – | Activity (Rift Valley fever virus): Active; Activity (La Crosse virus [7]): Active
8 | CC(C)(C)c1ccc(C(=O)NC(=S)Nc2ccc(CN3CCCCC3)cc2)cc1 | > 25 µM | > 25 µM | Toxic | inactive | inactive | –
9 | CC(C)(C)c1ccc(C(=O)NC(=S)Nc2ccc(N)c(N)c2)cc1 | > 25 µM | > 25 µM | – | – | – | EC50 (Vaccinia virus [10]): 7.78 µM
10 | CC(C)(C)c1ccc(C(=O)NC(=S)Nc2ccc(CN3CCOCC3)cc2)cc1 | > 25 µM | > 25 µM | Toxic | inactive | inactive | –
11 | CC(C)(C)c1ccc(C(=O)NC(=S)Nc2ccc(NC(=O)c3ccccc3)cc2)cc1 | 0.17 µM | 0.15 µM | – | inactive | inactive | –
12 | CNc1ccc(C(=O)Nc2ccc(NC(=S)NC(=O)c3ccc(C(C)(C)C)cc3)cc2OC)cc1.Cl | 0.81 µM | > 25 µM | Toxic | – | inactive | –
13 | COc1cc(NC(=S)NC(=O)c2ccc(C(C)(C)C)cc2)ccc1NC(=O)c1ccc(C(=O)O)cc1 | > 25 µM | > 25 µM | – | inactive | inactive | –
14 | Cc1c(Cl)cccc1NC(=S)NC(=O)c1ccc(C(C)(C)C)cc1 | 6.47 µM | 0.919 µM | – | inactive | inactive | –
15 | COc1cc(NC(=S)NC(=N)c2ccc(C(C)(C)C)cc2)ccc1NC(=O)c1ccccc1Cl | 7.64 µM | 3.01 µM | – | – | – | Activity (Vaccinia virus [16]): inactive
16 | CC(C)(C)c1ccc(C(=O)NC(=S)Nc2ccccc2CN)cc1 | > 25 µM | > 25 µM | – | – | – | EC50 (La Crosse virus [17]): 6.93 µM
17 | COc1cc(NC(=S)NC(=O)c2ccc(C(C)(C)C)cc2)ccc1N | 2.09 µM | 1.69 µM | – | inactive | inactive | –
18 | COc1cc(NC(=S)NC(=O)c2ccc(C(C)(C)C)cc2)ccc1NC(=O)c1cccc(C(=O)O)c1 | > 25 µM | – | – | inactive | inactive | –
19 | CC(C)(C)c1ccc(C(=O)NC(=S)Nc2ccc(N)cc2)cc1 | 4.41 µM | 2.27 µM | – | – | inactive | –
20 | CC(C)(C)c1ccc(C(=O)NC(=S)Nc2cccc(N)c2)cc1 | 2.72 µM | 2.19 µM | – | – | inactive | –
21 | CC(C)(C)c1ccc(C(=O)NC(=S)Nc2ccc(N3CCCCC3)cc2)cc1 | > 25 µM | > 25 µM | Toxic | inactive | inactive | –
22 | CC(C)(C)c1ccc(C(=O)NC(=S)Nc2cc(C(C)(C)C)ccc2O)cc1 | 0.98 µM | 3.42 µM | Toxic | – | – | –
23 | CC(=O)N1CCN(c2ccc(NC(=S)NC(=O)c3ccc(C(C)(C)C)cc3)cc2)CC1 | > 25 µM | > 25 µM | Toxic | inactive | inactive | –
24 | CC(C)(C)c1ccc(C(=O)NC(=S)Nc2ccccc2)cc1 | 5.57 µM | 5.01 µM | – | inactive | – | –
25 | CN(C)c1ccc(NC(=S)NC(=O)c2ccc(C(C)(C)C)cc2)c(Cl)c1.Cl | 3.26 µM | 1.55 µM | – | – | – | solubility ([13]; simulated gi fluid, BLD = below limit of detection): BLD
26 | CNc1cccc(C(=O)Nc2ccc(NC(=S)NC(=O)c3ccc(C(C)(C)C)cc3)cc2OC)c1.Cl | 1.63 µM | > 25 µM | Toxic | – | – | –
